A short description of series [1]: folding enthalpy; higher = less favourable; fluorescence melt of hairpins on a sequencing array, two-state fit. To be noted: sodium 0.088 M. A digest of the protocol: (§1)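 Melting temperature and folding enthalpy were derived from bootstrapped two-state fits. The fitted temperatures were raised by 9.35 °C to agree with UV melts, and four replicates were combined by inverse variance. The underlying data were Cy3 fluorescence images of library hairpins, with annealed Cy3 and quencher oligos, on a sequenced MiSeq flow cell in 50 mM Na-HEPES pH 8.0, 25 mM NaCl, taken in 2.5 °C steps up to 60 °C, normalised to pre-quench Cy3 and to control constructs.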

The nature of series [2]: melting temperature; fluorescence melt of hairpins on a sequencing array, two-state fit, raised by 9.35 °C to match UV melts. The settings on record: sodium 0.088 M. A digest of the protocol:
as §1

The source of these data is the array DNA melting data of Ke et al. (doi:10.1101/2024.01.08.574731).

For the sequence GCGGTAGCCGC ((((...)))), the folding enthalpy in series [1] was -11.8 kcal/mol. Besides, the Tm in series [2] stood at 61.2 °C.

Turning to GCGGTAGCGAAAGCTCGC (((..(((....)))))), the folding enthalpy in series [1] is -15.5 kcal/mol. Besides, in series [2], the Tm was 52.8 °C.

Regarding GCGGTAGGAAACCACCGC (((((.(....).))))), the folding enthalpy in series [1] was -36.8 kcal/mol. Moreover, the Tm in series [2] was determined as 57.3 °C.

Turning to GCGGTAGGAAACTGCCGC ((((.((....)).)))), in series [1], the folding enthalpy is -29.6 kcal/mol. Also, the Tm in series [2] is 61.6 °C.

In the case of GCGGTAGGAAACTGCTGC ((.(.((....)).).)), in series [1], the folding enthalpy is -27.5 kcal/mol. Further, the Tm in series [2] is 45.5 °C.

For the sequence GCGGTATCCGC ((((...)))), the folding enthalpy in series [1] is -24 kcal/mol. The Tm in series [2] came out at 54.9 °C.

GCGGTATGCCGC ((((....)))): the folding enthalpy in series [1] was -33.6 kcal/mol. The Tm in series [2] turned out to be 63 °C.

For the sequence GCGGTCAACCGC ((((....)))), the folding enthalpy in series [1] was -28.6 kcal/mol. Moreover, in series [2], the Tm turned out to be 56 °C.

GCGGTCACGAAAGTGCGC (((..(((....)))))): the folding enthalpy in series [1] is -29.4 kcal/mol. The Tm in series [2] turned out to be 52.1 °C.

On to GCGGTCCCGAAAGGGCGC (((..(((....)))))), for which, in series [1], the folding enthalpy was -18.5 kcal/mol. In series [2], the Tm stood at 60.1 °C.

With GCGGTCGAAAGACCCCGC ((((((....)))..))), in series [1], the folding enthalpy was -14.9 kcal/mol. Moreover, the Tm in series [2] turned out to be 47.5 °C.

As for GCGGTCGAAAGACCCGC ((((((....))).))), in series [1], the folding enthalpy was -24 kcal/mol. For the same sequence, in series [2], the Tm came out at 66.8 °C.

In the case of GCGGTCGAAAGACGACGC ((((((....)))..))), the folding enthalpy in series [1] was -37.4 kcal/mol. The Tm in series [2] amounted to 53.8 °C.

As for GCGGTCGACCGC ((((....)))), the folding enthalpy in series [1] is -38.5 kcal/mol. Also, in series [2], the Tm worked out at 67.7 °C.

For the sequence GCGGTCGCCGC ((((...)))), the folding enthalpy in series [1] is -5.62 kcal/mol. In series [2], the Tm was found to be 60.6 °C.

Take GCGGTCGGAAACAACCGC (((((.(....).))))): the folding enthalpy in series [1] is -34.7 kcal/mol. In series [2], the Tm was found to be 55.1 °C.

As to GCGGTCGGCCGC ((((....)))), the folding enthalpy in series [1] was -24.2 kcal/mol. Further, in series [2], the Tm is 60.1 °C.

Turning to GCGGTCTCGAAAGAGCGC (((..(((....)))))), the folding enthalpy in series [1] is -38.2 kcal/mol. Moreover, in series [2], the Tm turned out to be 58.6 °C.

Take GCGGTGACCCGC ((((....)))): in series [1], the folding enthalpy is -23.1 kcal/mol. Further, the Tm in series [2] worked out at 55.3 °C.

On to GCGGTGACGAAAGTCCGC (((..(((....)))))), for which the folding enthalpy in series [1] is -30.8 kcal/mol. In addition, the Tm in series [2] stood at 57.2 °C.

GCGGTGCGAAAGCAAAGC ((..(((....)))..)): the folding enthalpy in series [1] is -32.1 kcal/mol. In addition, the Tm in series [2] turned out to be 63.3 °C.

With GCGGTGCGAAAGCAAGGC ((..(((....)))..)), the folding enthalpy in series [1] is -19.1 kcal/mol. Also, the Tm in series [2] is 51.2 °C.

For the sequence GCGGTGCGAAAGCAGGGC ((..(((....)))..)), in series [1], the folding enthalpy was -20.5 kcal/mol. Besides, the Tm in series [2] amounted to 55.2 °C.

With GCGGTGCGAAAGCGCGGC ((.(.((....)).).)), the folding enthalpy in series [1] is -25 kcal/mol. The Tm in series [2] came to 64.5 °C.

As to GCGGTGCGAAAGCGCTGC ((.(.((....)).).)), the folding enthalpy in series [1] was -21.6 kcal/mol. In series [2], the Tm was found to be 66.9 °C.

With GCGGTGGGAAACCACCAC (.(((((....))))).), in series [1], the folding enthalpy was -12.4 kcal/mol. In series [2], the Tm is 48.1 °C.

With GCGGTGGGAAACCATCGC (((.(((....))).))), in series [1], the folding enthalpy was -40.9 kcal/mol. For the same sequence, in series [2], the Tm was found to be 61.8 °C.

For the sequence GCGGTGTTCCGC ((((....)))), the folding enthalpy in series [1] is -20 kcal/mol. In addition, in series [2], the Tm is 65.7 °C.

In the case of GCGGTTCCCGC ((((...)))), in series [1], the folding enthalpy is -22.1 kcal/mol. Besides, the Tm in series [2] came out at 67.5 °C.

In the case of GCGGTTGGAAACAGCCGC ((((.((....)).)))), the folding enthalpy in series [1] was -40.1 kcal/mol. In addition, the Tm in series [2] came to 64.6 °C.

GCGGTTGTCCGC ((((....)))): in series [1], the folding enthalpy was -23.5 kcal/mol. Moreover, the Tm in series [2] was 58.6 °C.

As to GCGGTTTGCCGC ((((....)))), the folding enthalpy in series [1] is -41.2 kcal/mol. Besides, in series [2], the Tm was 60.6 °C.

As for GCGTAAAACGC ((((...)))), in series [1], the folding enthalpy is -21.7 kcal/mol. For the same sequence, the Tm in series [2] is 52.9 °C.

GCGTAAGCGAAAGCTCGC (((..(((....)))))): the folding enthalpy in series [1] is -17.6 kcal/mol. In series [2], the Tm came to 48.4 °C.

GCGTAAGGAAACCTACGC (((((.(....).))))): the folding enthalpy in series [1] was -40 kcal/mol. Also, in series [2], the Tm is 49 °C.

As for GCGTAAGGAAACTCACGC ((((.((....)).)))), the folding enthalpy in series [1] was -26.5 kcal/mol. For the same sequence, the Tm in series [2] came out at 43.8 °C.

As for GCGTAAGGAAACTTGCGC (((.(((....))).))), the folding enthalpy in series [1] was -39.4 kcal/mol. Besides, the Tm in series [2] was determined as 54.6 °C.

Consider GCGTAATTACGC ((((....)))), for which, in series [1], the folding enthalpy is -30 kcal/mol. The Tm in series [2] worked out at 51.7 °C.

For the sequence GCGTACAGACGC ((((....)))), the folding enthalpy in series [1] was -22.5 kcal/mol. Besides, in series [2], the Tm was found to be 51 °C.

As to GCGTACGAAAGTAACCGC ((((((....)))..))), in series [1], the folding enthalpy is -22.1 kcal/mol. Further, in series [2], the Tm was 45 °C.

As for GCGTACGAAAGTACCCGC ((((((....)))..))), the folding enthalpy in series [1] is -14.2 kcal/mol. Moreover, the Tm in series [2] came to 40.2 °C.

GCGTACGCGAAAGCGCGC (((..(((....)))))): the folding enthalpy in series [1] is -16.8 kcal/mol. Further, in series [2], the Tm was 58.5 °C.

As for GCGTACGGAAACGCACGC ((((.((....)).)))), the folding enthalpy in series [1] was -46.7 kcal/mol. For the same sequence, the Tm in series [2] was found to be 55.4 °C.

Take GCGTACGGAAACGTGCGC (((.(((....))).))): the folding enthalpy in series [1] was -54.1 kcal/mol. In series [2], the Tm was found to be 64.6 °C.

As to GCGTACGGAAACGTGTGC ((..(((....)))..)), the folding enthalpy in series [1] is -29.1 kcal/mol. Moreover, the Tm in series [2] was 44.7 °C.

Turning to GCGTACGGACGC ((((....)))), in series [1], the folding enthalpy was -29.5 kcal/mol. For the same sequence, the Tm in series [2] is 52.9 °C.

For GCGTACTCACGC ((((....)))), the folding enthalpy in series [1] was -19.5 kcal/mol. For the same sequence, the Tm in series [2] was found to be 52.3 °C.

As to GCGTAGAAATACGC (((((....))))), in series [1], the folding enthalpy is -25.1 kcal/mol. The Tm in series [2] came to 55.2 °C.

On to GCGTAGAGACGC ((((....)))), for which the folding enthalpy in series [1] was -13.3 kcal/mol. In addition, the Tm in series [2] is 49.1 °C.

GCGTAGCGAAAGCAAGGC ((.(.((....)).).)): the folding enthalpy in series [1] was -7.5 kcal/mol. For the same sequence, the Tm in series [2] worked out at 35.5 °C.

Turning to GCGTAGCGAAAGCAGCGC (((..((....))..))), the folding enthalpy in series [1] was -16.6 kcal/mol. In addition, in series [2], the Tm turned out to be 65.4 °C.

Regarding GCGTAGCGAAAGCGAGGC ((.(.((....)).).)), the folding enthalpy in series [1] is -7.75 kcal/mol. Moreover, the Tm in series [2] was found to be 46.6 °C.

Take GCGTAGCGAAAGCGTCGC (((..((....))..))): the folding enthalpy in series [1] was -20.5 kcal/mol. Also, the Tm in series [2] was found to be 61.4 °C.

As to GCGTAGCGAAAGCTCAGC ((..(((....)))..)), the folding enthalpy in series [1] was -10.8 kcal/mol. The Tm in series [2] was 46 °C.

For the sequence GCGTAGCGAAAGCTCCGC (((.(((....))).))), the folding enthalpy in series [1] was -40 kcal/mol. In series [2], the Tm is 49.7 °C.

GCGTAGCGAAAGCTTCGC (((.(((....))).))): the folding enthalpy in series [1] was -36.2 kcal/mol. Moreover, in series [2], the Tm came out at 55 °C.

For the sequence GCGTAGCGAAAGCTTGGC ((..(((....)))..)), the folding enthalpy in series [1] is -7.38 kcal/mol. The Tm in series [2] was found to be 36.5 °C.
